From PubChem BioAssay
Rows were chosen to be rich in hits. Some 2.3% of all compounds tested hit in one or more screens of this group.
LMPTP inh – blocks human LMPTP phosphatase | inhibition, % at 20 µM | 360,000 compounds, 0.22% hits | P24666 | recombinant LMPTP-A, OMFP fluorogenic substrate, fluorescence intensity;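 active means compounds that cut the enzyme signal by at least half of the control window in the single-dose screen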;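 further: plate controls were DMSO wells with enzyme plus substrate for no effect and substrate without enzyme for full effect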
Target sequence (P24666 whole entry, looked up): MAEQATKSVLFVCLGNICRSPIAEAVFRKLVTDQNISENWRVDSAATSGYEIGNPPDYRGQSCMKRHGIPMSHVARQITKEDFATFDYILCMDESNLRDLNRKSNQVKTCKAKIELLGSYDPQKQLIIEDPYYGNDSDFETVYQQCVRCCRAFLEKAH
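Test system: LMPTP-A, protein tyrosine phosphatase of low molecular weight; Input: 0.625 nM enzyme; Incubation: 50 min dark incubation at room temperature; Signal: endpoint fluorescence intensity from OMFP dephosphorylation; Read-out basis: % inhibition versus control wells.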
Scp1 inh – inhibitors of human Scp-1 phosphatase | inhibition, % at 20 µM | Recombinant Scp1, phosphopeptide, malachite green phosphate absorbance | AID 493091 | Q9GZU7 | 340,000 compounds, 0.88% hits;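 active means inhibition above about 50% at 20 µM, limit read from the data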;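 further: plate controls were DMSO wells with enzyme for no effect and wells lacking enzyme for full effect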
Target sequence (Q9GZU7 76-261 limits assumed): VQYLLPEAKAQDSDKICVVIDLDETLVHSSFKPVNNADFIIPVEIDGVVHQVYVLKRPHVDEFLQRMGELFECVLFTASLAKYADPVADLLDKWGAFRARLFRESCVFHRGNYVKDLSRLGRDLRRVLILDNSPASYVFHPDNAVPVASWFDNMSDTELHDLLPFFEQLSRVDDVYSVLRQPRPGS
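Test system: SCP-1 phosphatase catalytic domain, residues 76-261 | Compound dosing: One concentration, 20 µM, with 1.0% DMSO | Schedule: 45 min room-temperature reaction, 5 min colour, 30 min stabiliser | Detection: Absorbance at 630 nm | Read-out basis: % inhibition of SCP-1 phosphate liberation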
STEP block – STEP (human) phosphatase inhibition. inhibition, % at 20 µM. recombinant STEP, OMFP fluorogenic substrate, fluorescence. P54829. AID 588621. 360,000 compounds, 0.25% hits;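 active means inhibition at 20 µM, scaled per plate between control wells, above about 37%, limit read from the data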;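 further: 0% = DMSO with enzyme and substrate and 100% = substrate only without enzyme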
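Material: STEP (striatal-enriched tyrosine phosphatase) enzyme, cell-free; Compound dosing: 20 µM single dose in 1% DMSO; Technique: fluorescence read at 480 nm ex / 540 nm em; Times: reaction 20 min, ambient temperature; Medium: 50 mM Bis-Tris pH 6.0 with 2.5 mM DTT and 0.005% Tween 20; Also added: OMFP at 25 µM.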
DNMT1 block – DNMT1 (human) enzyme inhibition; 360,000 compounds, 0.83% hits; inhibition (reported as % activation of signal), % at 10 µM; DNMT1 molecular beacon, Hinp1I cleavage, fluorescence; in the data active means inhibition above about 50%
SUMO1-SIM PPI – modulators of human SUMO1-mediated protein-protein interactions; SUMO1 binding to a labelled peptide, TR-FRET, 1 h; inhibition, % at 20 µM; 360,000 compounds, 0.33% hits; in the data active means inhibition above about 37%
Target sequence (P63165 whole entry, looked up): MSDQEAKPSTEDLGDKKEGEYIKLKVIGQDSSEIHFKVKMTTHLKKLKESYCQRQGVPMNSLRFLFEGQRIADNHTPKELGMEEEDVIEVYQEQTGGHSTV
NadD block – inhibitors of Staphylococcus aureus NadD | purified NadD enzyme, colorimetric absorbance read-out | 360,000 compounds, 0.78% hits | AID 602399 | inhibition, % at 20 µM; in the data active means inhibition above about 26%
NadD conf – NadD (S. aureus) inhibition, single concentration confirmation; purified S. aureus NadD, colorimetric enzyme assay; AID 624309; 2,000 compounds, 13% hits; inhibition, % at 20 µM; shares compounds with NadD block; in the data active means inhibition mostly above about 42%, no sharp cut-off; inactive means mostly below about 42%
* = called active by the depositor.

`C=C1C(=O)C23C(O)C1CCC2C12CCCC(C)(COC(C)=O)C1C(O)C3(O)OC2` (configuration not stated) gave LMPTP inh -1.6, Scp1 inh -7.6, STEP block -2.9, DNMT1 block 2.6, SUMO1-SIM PPI 0.4 and NadD block -3.4.
`O=C(Nc1nc2c(s1)CN(Cc1ccccc1)CC2)c1cccc(S(=O)(=O)N2CCc3ccccc32)c1` gave LMPTP inh 2.9, Scp1 inh 7.5, STEP block -7.6, DNMT1 block -16.1, SUMO1-SIM PPI -5.6, NadD block 34.0* and NadD conf 14.1.
C#CCn1c(=NC(=O)c2ccc(S(=O)(=O)N3CCCc4ccccc43)cc2)sc2cc(S(N)(=O)=O)ccc21 was read as LMPTP inh 2.8, Scp1 inh -15.3, STEP block -1.8, DNMT1 block -13.3, SUMO1-SIM PPI -5.3, NadD block 49.7* and NadD conf 38.7.
CNC(=O)c1ccc(NC(=O)C2CCN(c3ncnc4sc(C)c(C)c34)CC2)cc1 was read as LMPTP inh 1.0, Scp1 inh -4.5, STEP block -1.6, DNMT1 block -2.3, SUMO1-SIM PPI 3.7 and NadD block 8.5.
Screening Oc1ccccc1-c1nc(NCCN2CCOCC2)c2ccccc2n1 returned LMPTP inh 5.9, Scp1 inh -10.8, STEP block 0.6, DNMT1 block 4.5, SUMO1-SIM PPI 8.1 and NadD block -5.8.
Screening COc1ccc2c(COC(=O)CC3Sc4ccccc4NC3=O)cc(=O)oc2c1 (configuration not stated) returned LMPTP inh 3.1, Scp1 inh 3.1, STEP block -0.6, DNMT1 block -1.3, SUMO1-SIM PPI -1.1 and NadD block 7.1.
For N#C/C(=C\c1coc2ccc(O)cc2c1=O)C(=O)Nc1nc2ccccc2s1 the results were LMPTP inh 8.9, Scp1 inh 9.1, STEP block -88.7, DNMT1 block 84.3*, SUMO1-SIM PPI -19.7, NadD block 30.4* and NadD conf 41.6.
`COc1ccccc1/C=C/C=C1N=C(/C=C/c2ccc(Cl)cc2)OC/1=O` gave LMPTP inh 0.2, Scp1 inh -7.4, STEP block 3.6, DNMT1 block 9.9, SUMO1-SIM PPI -1.6, NadD block 31.9* and NadD conf -2.6.
Screening CC1CCN(C(=O)C2CCC(CNS(=O)(=O)c3ccc4c(c3)C(C)(C)C(=O)N4C)CC2)CC1 (configuration not stated) returned LMPTP inh -0.4, STEP block 3.3, DNMT1 block 4.6, SUMO1-SIM PPI 3.5 and NadD block -6.1.
Cc1ccc(C2CC(=O)N3CN(c4ccc(Br)cc4)CSC3=C2C#N)o1 (configuration not stated) was read as LMPTP inh 13.9, Scp1 inh -12.6, STEP block 13.2, DNMT1 block 101.2*, SUMO1-SIM PPI 17.7, NadD block 42.8* and NadD conf -3.8.
For CC(C)=CC(=O)Nc1ccc(S(=O)(=O)Nc2ccccn2)cc1 the results were LMPTP inh 0.2, Scp1 inh -3.6, STEP block 1.1, DNMT1 block 3.6, SUMO1-SIM PPI 1.4 and NadD block 5.7.
`CC[C@]12c3[nH]c4cc(-c5ccco5)ccc4c3CCN1C(=O)[C@@H](CC(=O)NCCC1=CCCCC1)C[C@@H]2C(=O)N1CCN(C(=O)c2ccco2)CC1` gave LMPTP inh 12.8, Scp1 inh 6.5, STEP block 2.0, DNMT1 block -9.0, SUMO1-SIM PPI 4.5, NadD block 33.2* and NadD conf 11.2.
O=C(CNc1cccc2ccccc12)N/N=C/c1ccc([N+](=O)[O-])cc1 was read as LMPTP inh 0.4, Scp1 inh -3.7, STEP block 0.9, DNMT1 block -27.8, SUMO1-SIM PPI -1.9, NadD block 39.6* and NadD conf 44.2*.
For CN(C)S(=O)(=O)c1cccc(C(=O)Nc2n[nH]c(C(F)(F)F)n2)c1 the results were LMPTP inh 0.9, Scp1 inh -1.8, STEP block 1.2, DNMT1 block 1.0, SUMO1-SIM PPI 5.4 and NadD block -0.7.
Screening Cc1cc(-n2c(SCC(=O)Nc3ccc(Br)cc3)nc3n[nH]c(C)c3c2=N)ccc1Cl returned LMPTP inh 1.5, Scp1 inh -3.1, STEP block -1.9, DNMT1 block -3.8, SUMO1-SIM PPI -33.3, NadD block 31.8* and NadD conf 10.0.
Screening O=[N+]([O-])c1ccc(/C=N/Nc2ccc3ccccc3c2)o1 returned LMPTP inh 8.2, Scp1 inh 6.4, STEP block 5.2, DNMT1 block -14.8, SUMO1-SIM PPI -23.9 and NadD block 3.7.
Cc1cccc(NC(=O)Cn2nnc(-c3ccc(CN4CCCC4)cc3)n2)c1C was read as LMPTP inh 1.1, Scp1 inh -2.2, STEP block -1.8, DNMT1 block 0.9, SUMO1-SIM PPI 17.2 and NadD block -6.9.
Screening Nc1cc(=O)[nH]c(SCC(=O)N2N=C(c3ccc4ccccc4c3)CC2c2ccccc2)n1 (configuration not stated) returned LMPTP inh 2.6, Scp1 inh 2.5, STEP block -1.3, DNMT1 block 4.2, SUMO1-SIM PPI -7.0, NadD block 39.6* and NadD conf 38.9.
Screening COc1ccc(NC(=O)CSc2nc(O)cc(=O)n2C)cc1 returned LMPTP inh -1.0, Scp1 inh -8.2, STEP block 4.4, DNMT1 block -0.3, SUMO1-SIM PPI 0.6 and NadD block -5.3.
For C=CCOc1c(Br)cc(CNc2ccc(NC(=O)C(C)C)c(OC)c2)cc1OCC the results were LMPTP inh 0.6, Scp1 inh -2.7, STEP block 1.3, DNMT1 block -10.2, SUMO1-SIM PPI -10.5 and NadD block 12.1.
`O=C(c1cc2sccc2n1Cc1ccc(F)cc1)N1CCN(c2nc3ccccc3s2)CC1` gave LMPTP inh 3.7, Scp1 inh 13.3, STEP block 1.1, DNMT1 block -3.4, SUMO1-SIM PPI -1.9, NadD block 54.5* and NadD conf 31.5.
`COc1ccc(C2NCCc3c2[nH]c2ccccc32)cc1CSc1nc2ccccc2s1` (configuration not stated) gave LMPTP inh 3.2, Scp1 inh 18.1, STEP block 1.8, DNMT1 block 8.4, SUMO1-SIM PPI -16.2, NadD block 44.3* and NadD conf 11.2.
`Cc1ccc(CNC(=O)c2cc3c(=O)n4ccccc4nc3n(Cc3ccco3)c2=N)cc1` gave LMPTP inh 15.4, Scp1 inh 10.1, STEP block 4.9, DNMT1 block 21.5, SUMO1-SIM PPI -6.9, NadD block 40.5* and NadD conf 32.4.
Screening CCOC(=O)c1ccc(NC(=O)c2ccccc2)cc1 returned LMPTP inh -1.3, Scp1 inh -7.2, STEP block -5.1, DNMT1 block 3.1, SUMO1-SIM PPI 2.2 and NadD block -3.7.
